Source: PubChem BioAssay
A selection: hits, their analogues and other compounds. The true share with any hit is near 4.9%.
STAT3 activator: increases IL-6 driven STAT3 reporter signal | U3A cells, IL-6 STAT3-luciferase reporter, luminescence; 100% = signal with IL-6 EC80 alone | activation (% of control), % at 5.6 µM | 190,000 compounds, 0.91% hits | AID 871;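 active means activation above the screen-wide mean of compound activation plus 3 SD, cut at about 130% in these data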;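 further: 0% = background luminescence of wells with medium and substrate only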
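system = STAT3-luciferase reporter U3A cells | reagent = IL-6 stimulus at 33 ng/mL final | timing = 1 h compound pre-exposure, 6 h IL-6 stimulation, 37 °C | measured by = luminescence | evaluation = % activation versus median of IL-6-stimulated wells | control set = IL-6-only wells as 100% reference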
STAT1 activator: activators of IFN-gamma induced STAT1 signaling; 200,000 compounds, 2.6% hits; NIH 3T3 STAT1-luciferase reporter, luminescence; 100% = IFN-gamma alone, no compound; activation (% of control), % at 5.5 µM; AID 932;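 active means activation above the screen-wide mean activation plus 3 SD, cut at about 130% in these data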;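 further: raw ratio to IFN-gamma control signal so 100% means no change and 0% no light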
STAT3 blocker: inhibitors of IL-6 induced STAT3 signaling; U3A cells, IL-6 STAT3-luciferase reporter, luminescence; host cell line lacks STAT1; inhibition, % at 5.5 µM; 190,000 compounds, 0.89% hits;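 active means inhibition above the mean inhibition across all screened compounds plus 3 SD, cut at about 44% in these data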;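 further: 0% = DMSO only wells and 100% = 100 µM nifuroxazide control wells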
STAT1 inh: STAT1 signaling inhibition. NIH 3T3 STAT1-luciferase reporter, IFN-gamma, luminescence. 200,000 compounds, 0.35% hits. inhibition, % at 5.5 µM;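 active means inhibition above a set limit, the mean inhibition across all tested compounds plus 3 SD, cut at about 34% in these data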;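 further: 0% = IFN-gamma with DMSO and 100% = IFN-gamma with 300 µM nifuroxazide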
APP 5'UTR act: activates APP 5'UTR luciferase reporter; SH-SY5Y APP 5'UTR luciferase reporter, luminescence; zero percent = DMSO vehicle wells; activation, % at 2 µM; 190,000 compounds, 1% hits;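 active means activation above a set limit, based on mean plus 3 SD of controls, cut at about 140% in these data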
NF-kB expr up: compounds increasing NF-kB expression in human neuronal cells; fold change at 12.5 µM; NF-kB reporter expression; active compounds read high; 190,000 compounds, 1.6% hits; AID 1239; in the data active means fold change above about 3.3
Starred values were filed as active, the others as inactive; · = no result given.

SMILES | STAT3 activator | STAT1 activator | STAT3 blocker | STAT1 inh | APP 5'UTR act | NF-kB expr up
Cc1ccc(OC(=O)Nc2ccccc2)cc1 | 95.3 | 144.0* | 7.7 | -51.4 | 27.3 | 0.98
O=C(O)c1ccc2c(c1)C(=O)N(c1cccc(-c3nc4ccccc4s3)c1)C2=O | 87.7 | 129.5* | 17.6 | -34.2 | 35.6 | 1.47
Cc1cc(C)nc(N2CCCC(CCC(=O)NCc3ccc(F)c(F)c3)C2)n1 (configuration not stated) | 104.2 | 99.8 | -0.4 | -1.4 | -0.4 | 0.91
O=C(O)CCCNc1cc(N2CCC3(CC2)OCCO3)c2noc3c2c1C(=O)c1ccccc1-3 | 102.6 | 142.6* | -0.1 | -45.8 | 89.9 | 0.44
CNC(=O)C1=C(C)NC(=S)NC1c1cc2c(cc1OC)CCCC2 (configuration not stated) | 88.2 | 97.8 | 16.7 | 2.5 | -15.1 | 1.08
C(#CC12CC3CC(CC(C3)C1)C2)CN1CCOCC1 | 104.3 | 98.2 | -4.0 | 0.9 | 6.3 | 1.07
Cc1ccc(-c2nnc(-c3ccc(Br)cc3)o2)o1 | 94.9 | 118.0 | 8.8 | -19.5 | 16.5 | 3.76*
CCc1ccc(-c2cc(C(F)(F)F)n3nc(C(=O)Nc4c(C)nn(Cc5ccc(F)cc5)c4C)cc3n2)s1 | 85.7 | 97.7 | 17.4 | 2.5 | 2.0 | 0.87
Cc1cccc(CSc2ccc(-c3ccco3)nn2)c1 | 95.4 | 133.4* | 4.1 | -36.5 | 49.1 | 1.64
O=C(c1ccco1)n1c(=S)nc2ccccn21 | 105.8 | 143.6* | 0.6 | -47.8 | 86.6 | 5.42*
Cc1ccc(NC(=O)c2ccc(OC(=O)COc3ccc(Cl)c(C)c3)cc2)cc1 | 101.3 | 140.0* | -4.2 | -44.9 | 132.1 | 1.89
Cc1noc(C)c1COc1ccc(C(=O)OC(C)C(=O)Nc2ccc(S(=O)(=O)N3CCOCC3)cc2)cc1 (configuration not stated) | 95.5 | 96.3 | 6.3 | 4.1 | 6.5 | 0.99
CCC(C)[C@@H](N)C(=O)N/N=C/c1ccc2ncccc2c1 (some centres not stated) | 106.0 | 101.7 | -3.7 | -1.8 | 15.5 | 0.84
O=C(CSc1ccccc1)Nc1ccc(-c2nc3ccccc3[nH]2)cc1 | 116.0 | 131.2* | -24.6 | -34.3 | 93.5 | 1.86
CC(C)Cc1ccc(/C=C/C(=O)NC2CC2)cc1 | 109.3 | 146.9* | -6.7 | -53.1 | 62.7 | 3.23
CC(C)(C)c1ccc(C(=O)/C=C2\NC(=O)CS2)cc1 | 70.9 | 121.0 | 40.2 | -22.9 | 118.7 | 6.62*
CC(=O)Nc1ccc(C(=O)NNC(=O)Cc2ccccc2)cc1 | 96.9 | 107.2 | 6.0 | -9.7 | 4.7 | 0.91
COC(=O)C1=NN(c2ccc(Cl)cc2)C2C(=O)N(c3ccccc3OC)C(=O)C12 (configuration not stated) | 114.3 | 95.6 | -12.7 | 4.9 | 10.2 | 1.16
NC(=O)c1c(NC(=O)c2ccco2)sc2c1CCC2 | 117.3 | 149.6* | -24.5 | -53.7 | 29.2 | 3.2
Cc1cc(/C=C(\C#N)C(=O)NCc2ccco2)c(C)[nH]1 | 95.9 | 108.6 | 6.3 | -8.4 | 12.8 | 1.39
CC(Oc1ccc(Cl)cc1)C(=O)NNC(=S)NC(=O)c1ccco1 (configuration not stated) | 108.0 | 98.1 | -12.5 | 2.1 | -1.6 | 0.6
Cc1ccc(N2C(SCC(=O)O)=NC(=Nc3cccc(C)c3)C23CCCC3)cc1 | 107.8 | 99.2 | -8.3 | -0.3 | 5.0 | 0.86
N#C/C(=C\c1ccc(N2CCCCC2)o1)C(=O)Nc1cccc(Br)c1 | 110.7 | 159.6* | -12.2 | -67.0 | 169.5* | 1.13
CCN1CCCC1CNC(=O)C(=O)NC(C)c1ccccc1 (configuration not stated) | 97.8 | 109.9 | 4.8 | -12.8 | 20.2 | 0.93
COc1ccc2c(c1)Cc1sc(NC(=O)c3cccs3)nc1-2 | 91.0 | 149.3* | 12.2 | -68.8 | 115.0 | 1.55
O=C(Nc1nnc(SCc2ccc(F)cc2)s1)c1ccc2c(c1)C(=O)N(c1ccccc1Cl)C2=O | 96.9 | 100.5 | 8.6 | -2.4 | 8.4 | ·
Cn1nccc1C(=O)Oc1cccc(/C=N/NC(=O)c2ccccc2O)c1 | 70.7 | 104.3 | 37.5 | -6.5 | 5.6 | 1.96
COc1ccc(-n2ncc3c(NCc4ccc5c(c4)OCO5)ncnc32)cc1 | 107.5 | 114.9 | -4.5 | -14.4 | 39.7 | 1.1
CC(C)(C)c1ccc(C2CC2C(=O)N/N=C\c2ccc[nH]2)cc1 (configuration not stated) | 41.5 | 56.5 | 71.0* | 45.8* | -80.1 | 0.85
COc1cc(NC(=S)NCCCN2CCOCC2)cc(OC)c1 | 100.0 | 102.6 | 2.6 | -2.9 | -7.3 | 1.17
